Reference: paper PMC12264769 (RSC Medicinal Chemistry, 2025)
Like-named read-outs stand apart in the source and are kept apart here.

Columns and labels:
[1] = tested on: normal human embryonic kidney (HEK-293) cell line; assay: MTT cytotoxicity towards normal cell line HEK-293; assay type: cell-based
[2] = tested on: prostatic small cell carcinoma cell line (PC-3); assay: MTT anti-proliferative assay, PC-3; assay type: cell-based
[3] = tested on: human breast cancer cell line (MCF-7); assay: MTT anti-proliferative assay, MCF-7; assay type: cell-based
[4] = tested on: murine mammary carcinoma cell line (4T1); assay: MTT anti-proliferative assay, 4T1; assay type: cell-based; conditions: read-out: 4T1 IC50, 48-hour treatment, mean ± SD (n = 2)
MCF-7 cells [5] = assay: annexin-V/FITC-PI apoptosis assay; assay type: cell-based, human; conditions: MCF-7, 48 hours, at respective IC50
MCF-7 cells [6] = assay: Nuclear staining assay; assay type: cell-based, human; conditions: MCF-7, IC50, 48 hours, vs control and BG-45
MCF-7 cells [7] = assay: ROS generation; assay type: cell-based, human; conditions: MCF-7, IC50 dose, vs 1% DMSO control
How it was run: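 After 24 h in 12-well plates, MCF-7 cells were treated for 48 h with test compound, reference compound, or 1% DMSO as control. Medium was replaced with 10 μM DCFH-DA for 10 min at 37 °C in darkness. DCF fluorescence was imaged by laser scanning confocal microscopy at 60× (ex 485 nm, em 535 nm). Intensity was quantified by image analysis as relative fluorescence (%) versus control. Data are mean standard deviation (n = 2), with one-way ANOVA.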

[8] = read-out: HEK-293 IC50, MTT, 48-hour treatment, mean ± SD (n = 2)
[9] = read-out: PC-3 IC50, MTT, 48-hour treatment, mean ± SD (n = 2)
[10] = read-out: MCF-7 IC50, MTT, 48-hour treatment, mean ± SD (n = 2)
[11] = Homo sapiens, MCF7, 48 h, read-out: MCF-7 IC50, MTT, 48-hour treatment, mean ± SD (n = 2)

SMILES | IC50 [2, 9] | IC50 [3, 10] | IC50 [4] | IC50 [3, 11] | IC50 [1, 8] | also measured
COc1ccc(-c2noc(-c3cccs3)c2C(F)(F)F)cc1 [TTI-3] | 21.97 ± 0.21 µM | 21.5 ± 0.11 µM | 24.3 ± 0.24 µM |  | 102.2 ± 0.27 µM | 
FC(F)(F)c1c(-c2ccc3c(c2)OCCO3)noc1-c1cccs1 [TTI-5, 3-(2,3-dihydrobenzo[b][1,4]dioxin-6-yl)-5-(thiophen-2-yl)-4-(trifluoromethyl)isoxazole] | 26.89 ± 0.11 µM |  | 28.6 ± 0.09 µM |  | 109.7 ± 0.13 µM | 
COc1cc(-c2noc(-c3cccs3)c2C(F)(F)F)cc(OC)c1OC [TTI-6, 5-(thiophen-2-yl)-4-(trifluoromethyl)-3-(3,4,5-trimethoxyphenyl)isoxazole] | 7.67 ± 0.31 µM | 1.91 ± 0.09 µM | 10.9 ± 0.2 µM | 1.92 µM |  | IC50 ([1]; Homo sapiens, HEK293, 48 h, read-out: HEK-293 IC50, MTT, 48-hour treatment, mean ± SD (n = 2)): 68.29 ± 0.11 µM; selectivity for MCF-7 over other cancer cell lines (first value) ([3]; matches 4T1/MCF-7 IC50 ratio): 5.70 fold; selectivity for MCF-7 over other cancer cell lines (second value) ([3]; matches PC-3/MCF-7 IC50 ratio): 4 fold; selectivity for MCF-7 cells over HEK-293 cell lines ([3]; ratio of IC50 values): 35.62 fold; total apoptotic percentage (Q2 and Q4) (MCF-7 cells [5]): 50.0 ± 1.3%; nuclear / cell morphology (DAPI, AO staining) (MCF-7 cells [6]): significant alteration in cell morphology; relative fluorescence intensity vs control (ROS) (MCF-7 cells [7]): significant increase
FC(F)(F)c1c(-c2ccc(Cl)cc2)noc1-c1cccs1 [TTI-9] | 21.92 ± 0.21 µM | 20.4 ± 0.21 µM | 21.72 ± 0.19 µM |  | 96.6 ± 0.47 µM | 
FC(F)(F)c1ccc(-c2noc(-c3cccs3)c2C(F)(F)F)cc1 [TTI-11] | 20.99 ± 0.19 µM | 19.3 ± 0.24 µM | 19.36 ± 0.19 µM |  | 92.75 ± 0.15 µM | 

Continued, in another order:

IC50 [2, 9] | IC50 [3, 10] | IC50 [4] | IC50 [3, 11] | SMILES | IC50 [1, 8] | also measured
8.08 ± 0.29 µM | 2.91 ± 0.13 µM | 11.6 ± 0.35 µM |  | COc1ccc(-c2noc(-c3cccs3)c2C(F)(F)F)cc1OC [TTI-4, 3-(3,4-dimethoxyphenyl)-5-(thiophen-2-yl)-4-(trifluoromethyl)isoxazole] | 70.49 ± 0.22 µM | superior anti-breast cancer activity than TTI-3 ([3]; MCF-7 IC50 compared with TTI-3): 7 times
15.4 ± 0.25 µM | 17.03 ± 0.12 µM | 17 ± 0.31 µM |  | O=[N+]([O-])c1ccc(-c2noc(-c3cccs3)c2C(F)(F)F)cc1 [TTI-12, 3-(4-nitrophenyl)-5-(thiophen-2-yl)-4-(trifluoromethyl)isoxazole] | 83.77 ± 0.28 µM | 
14.2 ± 0.41 µM |  | 15.15 ± 0.1 µM | 13.4 ± 0.19 µM | COc1ccc(-c2noc(-c3ccc(C)s3)c2C(F)(F)F)cc1OC [TTI-13, 3-(3,4-dimethoxyphenyl)-5-(5-methylthiophen-2-yl)-4-(trifluoromethyl)isoxazole] | 75.91 ± 0.16 µM | 
 | 9.09 ± 0.25 µM | 11.7 ± 0.14 µM |  | COc1ccc(-c2noc(-c3cccs3)c2C(F)F)cc1OC [TTI-14, 4-(difluoromethyl)-3-(3,4-dimethoxyphenyl)-5-(thiophen-2-yl)isoxazole] | 71.14 ± 0.21 µM | IC50 ([2]; 48 h, read-out: PC-3 IC50, MTT, 48-hour treatment, mean ± SD (n = 2)): 13 ± 0.17 µM
13.7 ± 0.39 µM |  | 14.3 ± 0.21 µM | 9.44 ± 0.22 µM | FC(F)(F)c1c(-c2cnn3c(-c4ccccc4)ccnc23)noc1-c1cccs1 [TTI-15, 3-(7-phenylpyrazolo[1,5-a]pyrimidin-3-yl)-5-(thiophen-2-yl)-4-(trifluoromethyl)isoxazole] | 74.3 ± 0.25 µM | 
